Most compounds without a hit are left out; they make up all but 2.2% or so of the library.
FLuc inh counter: counter-screen for luciferase assay inhibitors: firefly luciferase inhibition. P08659. ATPLite firefly luciferase biochemical luminescence, 10 min. inhibition, % at 10 µM. 200,000 compounds, 1.5% hits;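 active = inhibition above about 50% when tested at 10 µM, limit read from the data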
Target sequence (P08659 whole entry, looked up): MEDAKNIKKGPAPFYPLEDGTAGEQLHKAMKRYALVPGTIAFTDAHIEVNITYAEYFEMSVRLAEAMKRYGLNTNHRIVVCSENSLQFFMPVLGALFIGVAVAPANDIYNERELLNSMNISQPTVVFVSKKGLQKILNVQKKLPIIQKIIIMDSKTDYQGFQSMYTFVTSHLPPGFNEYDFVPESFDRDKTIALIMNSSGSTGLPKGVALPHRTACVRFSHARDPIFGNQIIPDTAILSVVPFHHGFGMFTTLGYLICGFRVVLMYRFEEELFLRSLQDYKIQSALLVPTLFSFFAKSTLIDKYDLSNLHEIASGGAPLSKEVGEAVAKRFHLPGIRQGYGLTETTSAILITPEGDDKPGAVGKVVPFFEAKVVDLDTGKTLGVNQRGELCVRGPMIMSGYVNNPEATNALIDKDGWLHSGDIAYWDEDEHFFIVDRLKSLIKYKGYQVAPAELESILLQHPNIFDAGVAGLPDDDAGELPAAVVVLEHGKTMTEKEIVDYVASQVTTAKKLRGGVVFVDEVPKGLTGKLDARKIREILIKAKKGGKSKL
PPC-1+TRAIL kill: PPC-1 cancer cell killing with TRAIL present; cell killing (% activity), % at 4 µM or 5 µM; 220,000 compounds, 0.41% hits; PPC-1 cells + TRAIL, ATPLite viability luminescence;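 active = cell killing above 50% in the first pass at 4 µM, then a duplicate retest at 5 µM averaging 50% or more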;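 note: plate controls were cells with TRAIL plus DMSO for no effect and medium-only wells lacking cells for full effect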
TRAIL sens C8: caspase-8 TRAIL sensitization | NB7+C8 cells + TRAIL, ATPlite viability luminescence | inhibition (viability loss, TRAIL sensitization), % at 10 µM | 360,000 compounds, 1% hits;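 active = compounds causing at least 50% loss of cell viability in the single-dose screen, relative to plate controls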
PKD1 kinase inh: inhibitors of human PKD1 kinase; Q15139; PKD1 kinase fluorescence polarization assay; inhibition, % (no concentration beside the values); 200,000 compounds, 0.056% hits; in the data active = inhibition above about 50%
Wee1 degr inh: human Wee1 degradation inhibition, primary screen. HeLa Luc-Wee1K328M stability, luciferase luminescence; 100% = proteasome inhibitor MG132 effect. reporter increase, % at 5 µM. 220,000 compounds, 1.2% hits;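 active = activation above the mean of all tested compounds plus 3 SD, set per screening run, cut at about 8.8% in these data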;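 note: cells exposed to compound for 20 h before luminescence read; 0% = DMSO alone and 100% = MG132 at 30 µM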
FLuc stim CS: firefly luciferase counter-screen for stimulation assays. ATPlite luciferase biochemical, luminescence, 10 min; 0 = ATP-free wells, 1 = DMSO control. activation factor at 10 µM. 200,000 tested, under 10 active. AID 1027;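 active = luciferase activation factor, scaled between plate controls, of at least 2 with compound at 10 µM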
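Assay system: Luciferase/luciferin reagent mix; Medium: PBS as buffer for the ATP substrate; Dosing: test compounds dosed from 2 mM stocks in 100% DMSO; Times: 10 min, room temperature; Signal: luminescence from luciferase reaction; Read-out: luciferase activation; Controls: No-ATP low control, compound-free enzyme-plus-ATP high control.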
* marks the source's active call; other numbers are inactive results; / = no result shown; ! = a repeat was not active.

SMILES | FLuc inh counter | PPC-1+TRAIL kill | TRAIL sens C8 | PKD1 kinase inh | Wee1 degr inh | FLuc stim CS
Cc1ccc(NCc2nc3ccccc3n2C)c(C)c1 | / | / | 83* | / | / | /
CCN(CC)CCn1c2c(c(SCC(=O)Nc3nc4ccc(C)cc4s3)nc1=O)CCC2 | / | / | 66.2* | / | / | /
CN1OC[C@@H]2CN[C@H](c3ccc(-c4cc5ccccc5o4)cc3)C[C@@H]21 | / | / | 86* | / | / | /
N#C/C(=C\c1ccc(N2CCOCC2)o1)C(=O)Nc1ccc(O)cc1 | 50.0* | 22.2 | 29.4 | -17.3 | 0.3 | 0.5
O=C(CSc1nnc(NC(=O)c2ccccc2)s1)NC1CCCC1 | / | / | 56.8* | / | / | /
CN(C)CCNC(=O)c1cccc(-c2cc(NC=O)c3ncc(-c4cccc(C(F)(F)F)c4)n3c2)c1 | / | / | 78.8* | / | / | /
CCOc1ccc(C(=O)NCCc2ccccc2)cc1 | 72.8* | 42.6 | 41.2 | -1.1 | -2.5 | 0.3
Cc1nc2cc(NC(=O)Nc3cccc([N+](=O)[O-])c3)ccc2n1C | / | / | 59.0* | / | / | /
Cc1ccc(S(=O)(=O)N2CCN(C(=O)N3CCCCC3)CC2)c(C)c1 | / | / | 19.1 | / | / | /
CCc1nnc(NC(=O)c2ccc3c(c2)C(=O)N(C(C)(C)C)C3=O)s1 | 68.7* | 24.5 | 38.2 | -6.4 | 1.3 | 0.3
Cc1ccc(-n2nc3c(=O)n(CC(=O)NC(C)CCc4ccccc4)nc(C)c3c2C)cc1 (configuration not stated) | / | / | 21.1 | / | / | /
COc1ccc(C)cc1NC(=O)NCc1ccc(F)cc1 | 57.5* | 5.5 | 7.3 | 6.6 | -3.2 | 0.4
COc1cccc(N=Nc2ccc(O)c3ncccc23)c1 | / | / | 10.4 | / | / | /
CC(C)c1ccc(/C=C/C(=O)NC2=NCCS2)cc1 | 67.3* | 38.8 | / | -4.1 | -2.4 | 0.3
COc1ccc2[nH]c3c(N4CCc5ccccc5C4)ncnc3c2c1 | / | 43.5 | 43.0 | / | 9.7* | /
O=C(Nc1ccncc1)c1ccc(-c2ccccc2)cc1 | 26.2 | 4.5 | 51.0* | 6.1 | 2.4 | 0.7
O=C(Nc1cccc(C(F)(F)F)c1)c1cc[n+]([O-])cc1 | / | / | 7.3 | / | / | /
Cc1nn(C)cc1/C=C/C(=O)c1ccccc1 | 54.4* | 29.6 | 36.2 | -8.2 | 5.3 | 0.5
CCN1/C(=C/c2ccc3ccccc3[n+]2CC)C=Cc2ccccc21 | 13.8 | 38.9 | 58.9* | 7.3 | 0.4 | 0.9
Cc1ccc2nc(-c3ccc(-c4ccccn4)s3)cn2c1 | / | 47.5 | 34.2 | / | 6.2 | /
COc1cc2c(cc1NC(=O)c1cccc([N+](=O)[O-])c1)oc1ccccc12 | 2.9 | 18.2 | 49.6* | 3.0 | 4.6 | 1
Cn1cc(/C=C/C(=O)c2ccccc2)c2ccccc21 | / | 34.8 | 59.9* | / | -0.2 | /
O=C(CNC(=O)c1ccc(Br)cc1)NCc1cccnc1 | / | / | -16.6 | / | / | /
Nc1nc(N)c2cc(Sc3ccc4ccccc4c3)ccc2n1 | / | 33.8 | 72.7* | / | -1.9 | /
COC(=O)C1=C(C)Nc2c(c(=O)n(C)c(=O)n2C)C1c1ccc(C)cc1 (configuration not stated) | -0.5 | 7.8 | 2.8 | -8.2 | -3.1 | 1
SMILES | FLuc inh counter | PPC-1+TRAIL kill | TRAIL sens C8 | PKD1 kinase inh | Wee1 degr inh | FLuc stim CS
C=C(C)C(=O)Nc1ccc2c(c1)OCCOCCOCCO2 | / | 7.1 | -14.8 | / | -4.1 | /
Nc1c(N(CCC2=CCCCC2)C(=O)CCCOc2ccccc2)c(=O)[nH]c(=O)n1Cc1ccccc1 | / | / | -7.2 | / | / | /
CC(=O)N1CCc2c(sc(NC(=O)c3ccc([N+](=O)[O-])o3)c2C(N)=O)C1 | / | / | 61.5* | / | / | /
CN1/C(=C/C2CC(=O)N(c3cccc4ccccc34)C2=O)C(C)(C)c2ccccc21 (configuration not stated) | -11.4 | 15.1 | -2.3 | -2.2 | 3.3 | 1.1
N#C/C(=C(/O)c1cccc(F)c1)c1nc2ccccc2s1 | / | -12.5 | -3.4 | / | 10.2* | /
O=C(CSCc1ccco1)N1CCc2ccccc21 | / | / | 6.1 | / | / | /
O=C(O)COc1ccccc1/C=N/NC(=O)c1cc(-c2ccc(F)cc2)nc2ccccc12 | 58.6* | 34.3 | 19.6 | -11.2 | 2.4 | 0.4
O=S(=O)(Nc1ccc(-c2ccccc2)cc1)c1ccccc1 | / | / | 10.4 | / | / | /
O=C(Nc1nc2c(s1)C(=O)CCC2)c1ccccc1 | 65.8* | 41.9 | 27.0 | -6.6 | -0.7 | 0.3
O=C(N/N=C/c1ccc[nH]1)c1ccc2c(c1)OCO2 | 73.4* | 22.3 | 2.4 | -2.2 | 1.5 | 0.3
COc1ccc(C(=O)NCC(C)NC(=O)c2ccc(OC)c(OC)c2)cc1OC (configuration not stated) | / | / | -4.2 | / | / | /
CN(C(=O)c1ccc(NC(=O)Cc2cccc(NC(=O)C3CCCN(S(=O)(=O)c4cccc([N+](=O)[O-])c4)C3)c2)cc1)C1CC1 (configuration not stated) | / | / | 54* | / | / | /
O=C(COC(=O)COc1ccccc1)NC1CCS(=O)(=O)C1 (configuration not stated) | / | / | 2.9 | / | / | /
Nc1nn(-c2ccccc2)c(N)c1N=Nc1ccccc1 | 51.0* | 16.6 | 23.9 | -0.8 | 5.2 | 0.5
COc1cccc(C=NN2CCCCCC2)c1OC | / | / | -6.0 | / | / | /
O=c1oc(-c2ccco2)nc2sc3c(c12)CCCC3 | 79.1* | -2.8 | 21.4 | -9.0 | -2.5 | 0.2
Cc1ccc(CSc2nnc(SCC(=O)N/N=C/C=C/c3ccccc3[N+](=O)[O-])s2)cc1 | 59.1* | 2.0 | 10.0 | -2.7 | -0.3 | 0.4
CCOC(=O)c1ccc2nc(NC(C)=O)sc2c1 | 7.6 | 13.2 | -15.3 | -4.1 | 9.4* | 0.9
C=CCN(CC(=O)Nc1cccnc1)S(=O)(=O)c1ccc(Cl)cc1 | / | / | -8.2 | / | / | /
O=C(Cn1cnc([N+](=O)[O-])n1)NC1CC1 | -7.7 | 22.3 | 2.9 | 2.1 | -0.2 | 1.1
COc1ccc(-c2ccncc2)cc1OC | / | / | -0.6 | / | / | /
C1=C\CCC2(OCCO2)C2(CC/1)OCCO2 | / | / | 4.9 | / | / | /
O=C1NCCn2ccc(=O)cc21 | / | -6.8 | -11.2 | / | 12.6* | /
CCN(CC)CCN(C(=O)c1cc2c(ccc3ccccc32)oc1=O)c1nc2cc3c(cc2s1)OCCO3 | / | / | 31.2 | / | / | /
COc1cccc(/C=C2\CCC(C3CCCC3)C2=O)c1OC (configuration not stated) | / | / | 49.4* | / | / | /
SMILES | FLuc inh counter | PPC-1+TRAIL kill | TRAIL sens C8 | PKD1 kinase inh | Wee1 degr inh | FLuc stim CS
O=C1CCCCC1C(Nc1ccc(Cl)cc1)c1ccccc1 (configuration not stated) | -6.3 | 20.4 | -15.8 | -1.6 | 9.5* | 1.1
O=C(Nc1ccc(Cl)cn1)c1ccc2c(Cl)c3c(nc2c1)CCC3 | / | 47.0 | 56.7* | / | 3.1 | /
COCCNC(=O)CN(C(=O)Cn1nnc2ccccc21)c1cc(C)cc(C)c1 | -3.7 | 1.6 | -12.3 | 2.0 | 2.5 | 1
O=[N+]([O-])c1cc(S(=O)(=O)N2CCCCCC2)ccc1Cl | -8.2 | 56.3* | -3.9 | -8.9 | -1.5 | 1.1
COC(=O)c1nn(-c2ccc3c(c2)CCN3C(C)=O)cc1O | 94.2* | 76.2* | 80.9* | -4.1 | -4.7 | 0.1
COc1cccc(NC(=O)N2CCC(n3nnc4ccccc43)CC2)c1 | -6.6 | -6.1 | -0.8 | -8.6 | -0.6 | 1.1

Source: PubChem
